Reference: ChEMBL document CHEMBL1154630, “Discovery of colon tumor cell growth inhibitory agents through a combinatorial approach” (Eur J Med Chem, 2010)

Experiments:
[1] = target: T1, cGMP-inhibited 3',5'-cyclic phosphodiesterase 3A (Homo sapiens, UniProt Q14432); assay: Inhibition of human recombinant PDE3A at 50 uM by fluorescence polarization assay using cAMP as substrate
HT-29 [2] = assay: Cytotoxicity against human HT-29 cells at 50 uM after 72 hrs by celltiter glo assay; format: functional; conditions: HT-29, 72 h, read-out: GI
In short: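 HT-29 cells in RPMI 1640 plus 5% FBS, cultures >95% viable by Trypan blue. Seeded at 5000 cells/well and incubated 18–24 h, then exposed to a single 50 μM screening dose in triplicate. Live cells measured by CellTiter-Glo luminescent ATP assay at 72 h; percent growth inhibition reported.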

[3] = target: T1, cGMP-inhibited 3',5'-cyclic phosphodiesterase 3A; assay: Inhibition of human recombinant PDE3A at 50 uM by fluorescence polarization assay using cGMP as substrate
[4] = target: Baculoviral IAP repeat-containing protein 5 (Homo sapiens, UniProt O15392); assay: Inhibition of survivin
HT-29 [5] = assay: Cytotoxicity against human HT-29 cells after 72 hrs by celltiter glo assay; format: functional, cell-based; conditions: HT-29, 72 h
In short: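 HT-29 cells grown in RPMI 1640 with 5% FBS, used only at >95% viability (Trypan blue). 5000 cells/well, left 18–24 h before treatment. Viability read by CellTiter-Glo luminescence (ATP content) 72 h after treatment. IC50 from 8 concentrations, at least four replicates each, fitted to a four-parameter logistic equation.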

[6] = target: T1, cGMP-inhibited 3',5'-cyclic phosphodiesterase 3A; assay: Inhibition of human recombinant PDE3A by fluorescence polarization assay using cAMP as substrate
[7] = target: T1, cGMP-inhibited 3',5'-cyclic phosphodiesterase 3A; assay: Inhibition of human recombinant PDE3A by fluorescence polarization assay using cGMP as substrate

T1 sequence (Q14432 whole entry): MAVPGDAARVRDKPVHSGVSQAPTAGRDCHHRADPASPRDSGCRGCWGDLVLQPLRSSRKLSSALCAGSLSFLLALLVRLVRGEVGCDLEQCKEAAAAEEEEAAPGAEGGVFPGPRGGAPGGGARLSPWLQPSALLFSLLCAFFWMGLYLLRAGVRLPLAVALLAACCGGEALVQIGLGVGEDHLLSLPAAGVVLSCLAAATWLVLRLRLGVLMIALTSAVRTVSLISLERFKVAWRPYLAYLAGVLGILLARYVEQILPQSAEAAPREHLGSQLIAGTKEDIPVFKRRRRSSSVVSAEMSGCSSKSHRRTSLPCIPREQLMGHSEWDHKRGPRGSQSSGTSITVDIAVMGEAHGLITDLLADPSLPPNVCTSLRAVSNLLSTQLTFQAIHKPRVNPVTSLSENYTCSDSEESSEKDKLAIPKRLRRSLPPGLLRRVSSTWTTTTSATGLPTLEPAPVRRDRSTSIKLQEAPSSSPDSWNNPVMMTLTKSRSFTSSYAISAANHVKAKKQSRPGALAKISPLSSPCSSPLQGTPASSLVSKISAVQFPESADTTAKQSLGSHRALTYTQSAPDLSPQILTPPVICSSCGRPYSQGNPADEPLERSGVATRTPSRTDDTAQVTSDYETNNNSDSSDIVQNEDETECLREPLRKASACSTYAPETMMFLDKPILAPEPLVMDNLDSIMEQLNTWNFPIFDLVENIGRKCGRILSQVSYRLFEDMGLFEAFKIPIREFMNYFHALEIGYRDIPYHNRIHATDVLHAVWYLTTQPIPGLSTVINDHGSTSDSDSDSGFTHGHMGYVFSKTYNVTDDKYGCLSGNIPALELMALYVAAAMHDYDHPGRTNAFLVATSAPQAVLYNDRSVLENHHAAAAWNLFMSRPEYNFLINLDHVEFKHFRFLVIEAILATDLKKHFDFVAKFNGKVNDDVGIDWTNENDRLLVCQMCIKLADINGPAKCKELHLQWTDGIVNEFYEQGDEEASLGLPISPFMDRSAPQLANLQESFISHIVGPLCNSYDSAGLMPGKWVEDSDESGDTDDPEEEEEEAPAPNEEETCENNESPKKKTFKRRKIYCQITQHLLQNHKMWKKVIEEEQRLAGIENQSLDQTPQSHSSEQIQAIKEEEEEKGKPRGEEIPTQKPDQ
Sequence of Baculoviral IAP repeat-containing protein 5 (O15392 whole entry): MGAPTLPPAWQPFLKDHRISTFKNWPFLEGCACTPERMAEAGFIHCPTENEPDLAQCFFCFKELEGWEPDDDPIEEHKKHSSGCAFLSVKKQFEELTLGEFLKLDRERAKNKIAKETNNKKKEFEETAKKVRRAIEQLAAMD

Row | inhibition [1] [%] | inhibition [3] [%] | IC50 [6] [µM] | IC50 [7] [µM] | SMILES | inhibition of growth at 50 µM (HT-29 [2]) [%] | Kd [4] [µM] | IC50 (HT-29 [5]) [µM]
1 | 20 | 45 | – | – | N#Cc1c(-c2ccccc2O)cc(-c2cccc(Br)c2)[nH]c1=O | -5 | – | –
2 | 18 | 36 | – | – | N#Cc1c(-c2ccccc2Cl)cc(-c2ccc(Br)cc2)[nH]c1=O | 5 | – | –
3 | – | – | – | – | N#Cc1c(-c2ccccc2)cc(-c2cc(Br)ccc2O)[nH]c1=O | – | 5.7 | –
4 | 25 | 70 | – | – | COc1ccc(-c2cc(-c3ccc(Br)cc3)[nH]c(=N)c2C#N)c(OC)c1 | 2 | – | –
5 | 7 | 0 | – | – | CCOc1ccc(-c2cc(-c3ccsc3)[nH]c(=O)c2C#N)cc1 | -1 | – | –
6 | 20 | 40 | – | – | N#Cc1c(-c2ccccc2O)cc(-c2ccccc2Br)[nH]c1=N | 28 | – | –
7 | 5 | 14 | – | – | N#Cc1c(-c2ccc(Cl)cc2)cc(-c2ccsc2)[nH]c1=O | – | – | –
8 | 22 | 27 | – | – | N#Cc1c(-c2ccccc2O)cc(-c2ccc(Br)cc2)[nH]c1=N | 23 | – | –
9 | 10 | 24 | – | – | N#Cc1c(-c2cccc(Cl)c2)cc(-c2ccccc2)[nH]c1=O | 80 | – | 2.1
10 | 55 | 80 | 13.3 | 13.5 | CCOc1ccc(-c2cc(-c3ccsc3)[nH]c(=N)c2C#N)cc1 | -10 | – | –
11 | 4 | 0 | – | – | N#Cc1c(-c2ccsc2)cc(-c2ccccc2)[nH]c1=N | 25 | – | –
12 | 10 | 13 | – | – | N#Cc1c(-c2cccc(Cl)c2)cc(-c2ccc(Br)cc2)[nH]c1=N | 7 | – | –
13 | 2 | -8 | – | – | COc1ccc(-c2cc(-c3ccc(Br)cc3)[nH]c(=O)c2C#N)c(OC)c1 | 0 | – | –
14 | 18 | 36 | – | – | N#Cc1c(-c2ccccc2O)cc(-c2cccc(Br)c2)[nH]c1=N | 30 | – | –
15 | 10 | 30 | – | – | COc1ccc(-c2cc(-c3ccsc3)[nH]c(=N)c2C#N)cc1 | 75 | – | 2.7
16 | 10 | 8 | – | – | COc1ccccc1-c1cc(-c2ccsc2)[nH]c(=O)c1C#N | 20 | – | –

Row | inhibition [1] [%] | inhibition [3] [%] | IC50 [6] [µM] | IC50 [7] [µM] | SMILES | inhibition of growth at 50 µM (HT-29 [2]) [%] | Kd [4] [µM] | IC50 (HT-29 [5]) [µM]
17 | 7 | 9 | – | – | N#Cc1c(-c2ccsc2)cc(-c2ccccc2)[nH]c1=O | -10 | – | –
18 | 8 | 17 | – | – | COc1ccc(OC)c(-c2cc(-c3ccc(Br)cc3)[nH]c(=O)c2C#N)c1 | 33 | – | –
19 | 37 | -10 | – | – | CCOc1ccccc1-c1cc(-c2ccsc2)[nH]c(=N)c1C#N | 92 | – | 6
20 | 21 | 37 | – | – | N#Cc1c(-c2ccccc2O)cc(-c2ccsc2)[nH]c1=O | 79 | – | 46
21 | 15 | 20 | – | – | N#Cc1c(-c2cccc(Cl)c2)cc(-c2ccccc2)[nH]c1=N | – | – | –
22 | 34 | 50 | – | – | N#Cc1c(-c2ccccc2O)cc(-c2ccccc2Br)[nH]c1=O | 22 | – | –
23 | 8 | 0 | – | – | COc1ccc(-c2cc(-c3ccsc3)[nH]c(=O)c2C#N)cc1 | -20 | – | –
24 | 47 | – | – | – | COc1ccccc1-c1cc(-c2ccsc2)[nH]c(=N)c1C#N | 78 | – | 35
25 | 28 | 45 | – | – | N#Cc1c(-c2ccc(Cl)cc2)cc(-c2ccsc2)[nH]c1=N | 65 | – | –
26 | 8 | 21 | – | – | N#Cc1c(-c2cccc(Cl)c2)cc(-c2ccc(Br)cc2)[nH]c1=O | 7 | – | –
27 | 21 | 26 | – | – | N#Cc1c(-c2ccccc2O)cc(-c2ccsc2)[nH]c1=N | 44 | – | –
28 | 20 | 20 | – | – | COc1ccc(OC)c(-c2cc(-c3ccc(Br)cc3)[nH]c(=N)c2C#N)c1 | 95 | – | 4
29 | 36 | 47 | – | – | N#Cc1c(-c2ccccc2Cl)cc(-c2ccc(Br)cc2)[nH]c1=N | -16 | – | –
30 | 5 | 20 | – | – | CCOc1ccccc1-c1cc(-c2ccsc2)[nH]c(=O)c1C#N | 80 | – | 1.25
31 | 10 | 28 | – | – | N#Cc1c(-c2ccccc2O)cc(-c2ccc(Br)cc2)[nH]c1=O | 94 | – | 21
